Screening data from PubChem BioAssay.
UHRF1 MBD2 ctr: UHRF1 methyl-DNA binding inhibition; Q96T88; UHRF1 binding to methylated oligo, TR-FRET; inhibition, % at 4.4 µM; hit rate 0.75% among 370,000; AID 687016; in the data active means inhibition above about 21%;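 further: UHRF1 SRA domain binding a hemimethylated CpG hairpin DNA probe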
SIAE primary: inhibitors of human sialic acid acetylesterase SIAE | Q9HAT2 | SIAE FP-Rh probe binding, fluorescence polarization | hit rate 0.69% among 370,000 | AID 1053197 | inhibition, % at 9.66 µM;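 active means inhibition above a cutoff: mean of compounds within the control limits plus 3 SD of those, cut at about 17% in these data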
LEDGF integ inh: blocks HIV-1 LEDGF/p75-dependent DNA integration; TR-FRET IN-LEDGF/p75 DNA integration, Eu/Cy5; inhibition, % at 3.7 µM; hit rate 0.64% among 370,000; AID 743269;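 active means inhibition above the screen-wide mean plus 3 SD, cut at about 13% in these data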;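 further: signal is the Cy5 over europium emission ratio at 671 and 618 nm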
TDP2 inh: blocks human TDP2 phosphodiesterase activity; recombinant TDP2, T5PNP hydrolysis, p-nitrophenol absorbance 415 nm; inhibition, % at 12.8 µM; hit rate 0.34% among 370,000; AID 720702;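 active means inhibition above the mean of all tested compounds plus 3 SD, set per campaign, cut at about 25% in these data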
Target sequence (O95551 whole entry, looked up): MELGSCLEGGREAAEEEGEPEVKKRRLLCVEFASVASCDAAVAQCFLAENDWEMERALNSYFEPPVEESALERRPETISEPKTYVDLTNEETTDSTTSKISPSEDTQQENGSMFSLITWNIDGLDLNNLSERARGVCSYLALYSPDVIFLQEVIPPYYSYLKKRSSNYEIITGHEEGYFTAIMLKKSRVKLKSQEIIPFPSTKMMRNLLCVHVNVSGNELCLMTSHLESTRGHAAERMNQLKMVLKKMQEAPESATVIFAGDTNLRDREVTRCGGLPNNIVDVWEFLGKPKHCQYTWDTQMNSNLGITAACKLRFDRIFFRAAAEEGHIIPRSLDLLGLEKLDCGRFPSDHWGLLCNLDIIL
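System – recombinant human TDP2 · Amount – 120 nM TDP2 per well · Buffer or medium – Mg2+-containing Tris-HCl buffer, pH 7.5 · Reagent – T5PNP substrate, 5 mM · Dosing – 12.8 µM single point, 1% DMSO · Incubation – 2 h at 37 °C · Measured by – epi absorbance · Read-out basis – percent inhibition · Benchmarks – high control without enzyme, low control DMSO plus TDP2 · Repeats – singlicate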
MBD2 inh: MBD2-methylated oligo binding inhibition; inhibition, % at 4.4 µM; hit rate 0.31% among 370,000; TR-FRET, MBD2 binding to methylated oligonucleotide; Q9UBB5; in the data active means inhibition above about 13%
PRMT1 FP inh: PRMT1 (human) inhibition, primary screen; inhibition, % at 2.79 µM; hit rate 1.3% among 370,000; recombinant PRMT1, activity-based probe fluorescence polarization;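 active means inhibition above about 21% made by adding two undisclosed values, limit read from the data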
PRMT1 confirm: PRMT1 (human) inhibition, FP confirmation. inhibition, % at 2.79 µM. hit rate 42% among 3,300. shares compounds with PRMT1 FP inh. recombinant His-PRMT1, activity-based probe fluorescence polarization. AID 687036;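 active means mean inhibition across replicates above the hit cutoff derived for the earlier primary screen, cut at about 22% in these data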
Of the large screens only hits and unclear results are named; the others gave an inactive call (follow-up assays come after a bar, where shown). An excerpt weighted towards active compounds, which were near 3.3% of everything screened.

O=C1C=C(c2c(O)ccc3ccccc23)c2ccccc2C1=O	PRMT1 FP inh 41 | PRMT1 confirm 40
C[C@H]1[C@@H](NCc2cccs2)CC[C@@]23CCCN2C(=O)CCC[C@@H]13	none
FC(F)Sc1ccc(Nc2ncnc3nc[nH]c23)cc1	PRMT1 FP inh 34.8 | PRMT1 confirm inactive
CCCOc1ccc(-c2c(=O)n(O)c3ccccc3[n+]2[O-])cc1	PRMT1 FP inh 32 | PRMT1 confirm inactive
COc1cccc(CNCCO)c1OCc1ccc(Cl)cc1	none
COC(=O)[C@]12C[C@H](CC(=O)NCc3ccc(OC)c(OC)c3)C(=O)N(Cc3cccc4ccccc34)C1=C[C@H](C1CCCC1)O[C@@H]2C	none
CCN(CC)c1ccc(NC(=O)CSC(=O)c2ccccc2)cc1	none
CCOC(=O)c1c(-c2ccc(C)o2)csc1NC(=O)CN1CCC(C(N)=O)CC1	none
Cc1cccc(-c2ccc(NC(=O)C3CCN(CC4CC4)CC3)cc2)c1	none
COCCNC[C@@]12CO[C@H](c3ccc(Cl)cc3)N1[C@@H](c1ccc(Cl)cc1)SC2	none
COC(=O)c1ccc(CSc2nnc(NC(=O)C3CCCO3)s2)cc1 (stereo not given)	none
O=C(N/N=C/c1ccc(O)c(Br)c1)c1cc2c(ccc3ccccc32)o1	none
COc1ccc(CCNC(=O)c2ccc(-c3ccc([N+](=O)[O-])cc3Cl)o2)cc1	PRMT1 FP inh 28 | PRMT1 confirm inactive
O=C(Nc1nc2ccccc2s1)c1ccc(F)cc1	none
O=c1c2cc([N+](=O)[O-])ccc2sn1-c1ccccc1	PRMT1 FP inh 64 | PRMT1 confirm 81
CC(=O)OC12CCCN(C1)/C(=C/c1ccccc1)C2 (stereo not given)	none
Cc1cccc(-c2nnc(SCc3cccc4ccccc34)n2-c2ccc(Cl)cc2)c1	none
CCOC(=O)c1cccc(NC(=O)CN(C)S(=O)(=O)c2cc3ccccc3s2)c1	none
O=c1[nH]c(-c2ccccn2)nc2sc(-c3ccccc3)cc12	PRMT1 FP inh 33 | PRMT1 confirm inactive
O=C(COC(=O)c1cnccn1)c1ccc([N+](=O)[O-])cc1	PRMT1 FP inh 47 | PRMT1 confirm 60
CCCOC(=O)C1=C(C)N(C)C(=O)NC1c1cc2c(cc1[N+](=O)[O-])OCO2 (stereo not given)	PRMT1 FP inh 27 | PRMT1 confirm 22
CCN(C[C@H]1N[C@@](CC)(C(=O)OC)[C@H]2C(=O)N(C)C(=O)[C@@H]12)C(=O)Nc1ccc(C(F)(F)F)cc1	none
Oc1ccc(CNc2cccc(F)c2)c2cccnc12	PRMT1 FP inh 63.0 | PRMT1 confirm 48.0
COC(CN(C)S(=O)(=O)c1cc2c3c(c1)CCC(=O)N3CCC2)OC	none
COC(=O)[C@]12C[C@H](CC(=O)NCCc3ccccc3OC)C(=O)N(Cc3ccc4c(c3)OCO4)C1=C[C@H](C(C)C)O[C@@H]2C1CC1	none
COC1=C(OC)C(=O)C(Sc2ccc3ccccc3c2)=CC1=O	PRMT1 FP inh 95 | PRMT1 confirm 94
Cc1cc(N2CCN(C(=O)OC(C)(C)C)C[C@H]2C)ccc1N1CC[C@@H](O)C1	PRMT1 FP inh 61.0 | PRMT1 confirm inactive
Nc1nc(=O)c2ccccc2s1	PRMT1 FP inh 36 | PRMT1 confirm 25
CCN(CC)C1CC(=O)N(c2cccc(Cl)c2)C1=O (stereo not given)	PRMT1 FP inh 34 | PRMT1 confirm 29
CCOC(=O)[C@@]12CCCC3=C1N(CCC3)C(=O)[C@H]2CC(=O)NCc1cccc2ccccc12	none
N#Cc1ccc(OC[C@@H](O)CN2CCC(C(O)(c3ccccc3)c3ccccc3)CC2)cc1	none
O=c1c(-c2cccc3ccccc23)[n+]([O-])c2ccccc2n1O	PRMT1 FP inh 25 | PRMT1 confirm inactive
COc1ccc2c(c1)c(=O)oc1cc(OCC(=O)NC3CC3)ccc12	none
COC(=O)[C@H](C(C)C)N1CCc2nnn(CC3CCCCC3)c2-c2cc(F)ccc2S1(=O)=O	none
Cc1ccc(N2C(=O)C3C4C=CC(CNC(=S)N5CCN(c6ccccn6)CC5)(O4)C3C2=O)cc1 (stereo not given)	PRMT1 FP inh 57 | PRMT1 confirm 48
O=C1CC(N2CCC(O)(c3ccc(Cl)cc3)CC2)C(=O)N1 (stereo not given)	PRMT1 FP inh 54 | PRMT1 confirm inactive
CCC(C)(C)NC(=O)c1cc(S(=O)(=O)N2CCc3ccccc32)cn1C	PRMT1 FP inh 26 | PRMT1 confirm inactive
Cc1cc(C)c2[nH]c(=O)c(CN(Cc3cccs3)C(=S)NCc3ccco3)cc2c1	PRMT1 FP inh 35 | PRMT1 confirm inactive
O=C(CC(Sc1ccc(Br)cc1)C(=O)O)c1ccc(F)cc1 (stereo not given)	PRMT1 FP inh 80 | PRMT1 confirm 88
Cc1ccc(C2C=C(c3ccccc3)Nc3ncnn32)cc1 (stereo not given)	none
FC(F)(F)c1nc2ccccc2nc1N/N=C\c1ccccc1	PRMT1 FP inh 25 | PRMT1 confirm inactive
C[C@@H]1C=C(C(=O)NCc2nc3ccccc3[nH]2)O[C@H](OCCCCO)C1	PRMT1 FP inh 47 | PRMT1 confirm 33
Cc1cccc(CNC(=O)NC2CCCCN(Cc3cccc(Cl)c3)C2=O)c1 (stereo not given)	none
OCCN1CCN(C(=S)c2ccc(Cl)c(Cl)c2)CC1	PRMT1 FP inh 78 | PRMT1 confirm 78
Cn1ccnc1Sc1cc(NCCCO)c([N+](=O)[O-])c2nonc12	PRMT1 FP inh 42 | PRMT1 confirm 26
Cc1ccc(-c2cccc(NC(=O)C3C(C(=O)O)[C@@H]4C=C[C@H]3C4)c2)o1 (stereo not given in full)	PRMT1 FP inh 65 | PRMT1 confirm inactive
Cc1ccc(NC(=O)c2cccc(C(=O)Nc3ccc(C)cc3C(=O)O)c2)c(C(=O)O)c1	none
CC(C(=O)NC1C(=O)N2C(C(=O)O)=C(CSc3nnnn3C)CSC12)n1cc(Br)cn1 (stereo not given)	none
O=c1c2ccccc2nnn1CSc1nc2ccccc2c(=O)n1CCCO	PRMT1 FP inh 25 | PRMT1 confirm inactive
Cc1c(NC2=C(Cl)C(=O)N(c3ccccc3)C2=O)c(=O)n(-c2ccccc2)n1C	none
O=C1CCC[C@H]2C[C@H](NCc3ccco3)CC[C@]23CCCN13	none
CCCCCCCCN1C(=O)[C@@H](CC(=O)NCCCN2CCCC2=O)C[C@@]2(C(=O)OC)C1=C[C@H](C(C)C)O[C@@H]2C1CC1	none
CCOC(=O)[C@@]12CN(C(=O)OC(C)(C)C)CC=C1N(Cc1ccc(OC)cc1)C(=O)[C@H]2CC(=O)N1CCOCC1	none
